The list is not random: actives were taken first. Their share in the collection is about 4.6%.
PolyA inhibitor = inhibitors of polyadenylation in S. cerevisiae | S. cerevisiae SKY197-pL101 polyadenylation reporter, beta-gal luminescence; efflux-impaired pdr1/pdr3 knockout yeast; score 100 = 6 SD above DMSO | activity score, % at 12 µM | 0.02% of 300,000 active | AID 1875;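 active = lowest replicate activity score at least 50, where 100 means six control SD above control mean; inconclusive = lowest score under 50 but half or more replicates reach 50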;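 note: yeast exposed to compound for 9 h at 30 °C; higher score means more reporter readthrough which indicates perturbed polyadenylation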
Arr AP2 block = human beta-arrestin and AP2 interaction inhibition; FITC-arrestin peptide / GST-AP2 beads, flow cytometry; AP2 beta2 appendage carries R879A mutation; inhibition, % at 10 µM; 0.31% of 340,000 active; AID 504490;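 active = inhibition above a set limit, near 3 SD of compounds lacking own fluorescence, cut at about 54% in these data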;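 note: plate controls were DMSO wells for no effect and 5 µM unlabelled arrestin peptide for full effect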
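Measured by: flow cytometry, FL1 (488/535 nm); Material: AP2 appendage R879A on GSH beads; Evaluation: percent response; Timing: pre-incubation 12 min, peptide binding 1 h, room temperature; Also added: 50 nM FITC-arrestin peptide; Medium: PBS with 0.05% Tween 20 and 0.1% BSA.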
ALR inh = inhibitors of human sulfhydryl oxidase ALR; purified ALR, DTT oxidation, H2O2 HRP-luminol luminescence; inhibition, % (test concentration not listed); 3.8% of 290,000 active; AID 485317;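 active = mean replicate inhibition above about 79%, with every replicate also reaching it, limit read from the data; inconclusive = only one of the two criteria met; inactive = mean below limit and not every replicate reaching it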
Target sequence (P55789 whole entry, looked up): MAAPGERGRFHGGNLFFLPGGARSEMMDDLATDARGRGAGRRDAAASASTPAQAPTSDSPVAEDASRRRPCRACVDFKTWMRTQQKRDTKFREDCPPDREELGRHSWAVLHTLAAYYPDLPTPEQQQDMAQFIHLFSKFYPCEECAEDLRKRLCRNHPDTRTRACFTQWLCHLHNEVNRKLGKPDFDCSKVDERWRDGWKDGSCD
NLRP3 yeast inh = NALP3 inhibition in yeast. Yeast reconstituted NLRP3/ASC/caspase-1, beta-gal luminescence, 24 h. inhibition, % at 10 µM. 0.39% of 330,000 active. AID 2825;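 active = inhibition of 50% or more; inactive = inhibition below 50%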;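 note: plate controls were induced DMSO wells for no effect and uninduced yeast grown without galactose for full effect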
Pemphigus Ab inh = human desmoglein-3 autoantibody binding inhibition | 0.48% of 310,000 active | P32926 | binding (percent of control), % at 10 µM | DSG3-coupled beads, scFv-anti-DSG3-GFP binding, flow cytometry; stronger effect = lower value;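 active = binding more than 3 SD below its plate's average and above zero; inconclusive = below that plate limit but binding exactly zero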;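 note: hits lower antibody fragment binding to DSG3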
NALP1 inh = inhibitors of NALP1 inflammasome in yeast; S. cerevisiae NALP1/ASC/caspase-1 growth, X-gal OD620, 72 h; inhibition, % at 10 µM; 0.61% of 280,000 active; AID 2071; in the data active = inhibition mostly above about 24%, no sharp cut-off; inactive = mostly below about 32%
* hit, by the source's call; u = inconclusive; x = no result given.

SMILES | PolyA inhibitor | Arr AP2 block | ALR inh | NLRP3 yeast inh | Pemphigus Ab inh | NALP1 inh
O=C1NN(c2ccccc2)C(=O)/C1=C\c1ccc2c(c1)OCO2 | 11 | -11 | 48 | -1 | 113 | 1
Nc1ccccc1SCc1cn2cccnc2n1 | -7 | 1 | 98* | -11 | 99 | x
CCOc1ccc(NC(C)c2cc(Cl)ccc2O)cc1 (stereo unspecified) | -4 | 10 | 99* | 25 | 111 | 34
COCCCn1c(=O)c2ccccc2n(Cc2ccccc2)c1=O | -15 | -5 | 5 | 5 | 100* | -1
CCN(CC)C(=O)[C@H]1CC(CC(=O)NCCCOC)C(=O)N2CCc3c([nH]c4ccccc34)[C@]12C (stereo partly specified) | x | 30 | x | 4 | 104 | x
CCCCOc1ccc(C(=O)CCN2CCCCC2)cc1 | -4 | -6 | 98* | 37 | 112 | 46*
O=C(NCCc1cccc(Cl)c1)c1ccc(OC2CCN(Cc3ccccn3)CC2)cc1 | -5 | 15 | x | 16 | 115 | 0
COc1cc(/C=N/Nc2nc3ccccc3[nH]2)cc(OC)c1O | -8 | 4 | 99* | 11 | 100 | 20
Cc1cc(S(=O)(=O)c2ccc(Cl)cc2)nc(S(=O)(=O)c2ccc(Cl)cc2)c1C#N | x | x | x | x | 105 | x
CSc1ccc(-c2nc(CSCC(=O)N3CCOCC3)c(C)o2)cc1 | -24 | -2 | 98* | 5 | 104 | 1
CCn1cc(S(=O)(=O)NCCc2ccc(OC)c(OC)c2)cn1 | 12 | 27 | -2 | 17 | 114 | -2
CCCN=C1N(C)C[C@@H]2[C@@H]3C(=O)N(C)C(=O)[C@@H]3[C@](C)(C(=O)OC)N12 | x | 22 | x | x | 108 | x
Cc1ccc(C)c(NC(=O)CSc2nc3c(c(=O)n2C)SC(C)C3)c1 (stereo unspecified) | -7 | 26 | 48 | 1 | 96 | x
COc1ccc(C(=O)N/N=C/c2ccc(OC)c(CSc3ccccn3)c2)cc1 | -2 | 8 | 99* | 20 | 83 | 16
CCN(CCCNC(=O)COc1cc(=O)n(CC)c2ccccc12)c1ccccc1 | -2 | -5 | 99* | -1 | 106 | 1
Cc1cc2c(cc(C(=O)O)n2C)s1 | -6 | 12 | 79* | 1 | 100 | 8
COc1ccc(NC(=O)CSc2nncs2)cc1S(=O)(=O)N1CCCCC1 | x | -6 | -5 | 15 | 102 | x
CCOC(=O)/C(=N/Nc1ccccc1)N1CCCc2ccccc21 | -22 | 32 | 94* | 3 | 100 | -10
O=C(CCN1CCCC1=O)NC1CCCc2c1cnn2-c1ccc(F)cc1F (stereo unspecified) | 1 | -12 | -15 | 3 | 103 | 14
COC(=O)C1CCN(Cc2cn(Cc3ccccc3)nc2-c2cc3ccccc3o2)CC1 | 8 | 7 | -15 | 20 | 100 | 32*
Cc1cccc(-n2c(=S)[nH]c3sc4c(c3c2=O)CCc2ccccc2-4)c1 | 1 | 35 | x | 18 | 87 | 6
CCCc1nnc(SCC(=O)Nc2ccc(NC(C)=O)cc2)n1-n1cccc1 | 12 | 0 | 0 | 9 | 97 | x
Cc1oc(-c2ccccc2Cl)nc1CS(=O)CC(=O)NCc1ccc2c(c1)OCO2 (stereo unspecified) | 10 | 14 | 82* | -1 | 82 | 7
O=C(NCc1ccccc1CN1CCCC1)c1ccc(Cl)c(S(=O)(=O)N2CCCC2)c1 | x | -3 | x | 3 | 125 | x
O=C(c1ccc([N+](=O)[O-])cc1)N(Cc1ccc(Br)cc1)N1C(=O)CCCC1=O | -4 | 8 | -11 | 6 | 126 | 34*
SMILES | PolyA inhibitor | Arr AP2 block | ALR inh | NLRP3 yeast inh | Pemphigus Ab inh | NALP1 inh
CCOC(=O)c1ccccc1NC(=O)COC(=O)Cc1ccccc1F | x | -11 | x | 22 | 107 | x
Nc1ncnc2c1ncn2[C@@H]1O[C@H](CNS(=O)(=O)c2cc(S(=O)(=O)c3ccccc3)cs2)[C@@H](O)[C@H]1O | x | 5 | x | x | 100 | x
O=C(O)c1cc(S(=O)(=O)N2CCOCC2)ccc1N1CCCCC1 | -3 | 5 | -3 | -4 | 109 | -6
O=C(CCN1C(=O)/C(=C/c2cccc(Br)c2)SC1=S)NNC(=O)c1cccnc1 | 10 | 0 | -10 | 8 | 83* | 7
NC(=O)c1ccc(N2CCCCCC2)c([N+](=O)[O-])c1 | -10 | 6 | 1 | 3 | 81 | -1
Cc1nc(NC(=O)COC(=O)c2cccs2)c(Cl)cc1Cl | x | 2 | x | 28 | 108 | x
O=C(CSc1ccccc1C(=O)N1CCN(c2ccc([N+](=O)[O-])cc2)CC1)N1CCCC1 | x | -1 | 11 | 4 | x | x
Nn1c(SCC(=O)Nc2ccc(N3CCOCC3)cc2)nnc1C1CC1 | x | -7 | 99* | 0 | 79 | x
CN(C(=O)COC(=O)CSc1ccc(C(N)=O)cc1[N+](=O)[O-])C1CCCCC1 | -9 | 1 | x | 14 | 99 | x
COc1cc(N)ccc1Cc1ccc(N)cc1OC | 9 | -2 | 97* | 37 | 86 | 12
COc1ccc(C(=O)N(CC2CCCO2)C(C(=O)NC2CCCC2)c2ccc(Cl)cc2)cc1OC (stereo unspecified) | 8 | -8 | -3 | 7 | 96 | 34
CCOc1ccc(CCNC(=O)CN2C(=O)CCSc3ccccc32)cc1OCC | 67* | 0 | 2 | 0 | 88 | 12
CN(Cc1ccccc1)S(=O)(=O)c1ccc(Cl)c(C(=O)N2CCOCC2)c1 | x | x | x | x | 100 | x
CCCCCn1c(SCC2CCCO2)nc2cc(C(=O)N3CCC(C(N)=O)CC3)ccc2c1=O (stereo unspecified) | x | 8 | x | 5 | 97 | 6
COc1ccc(S(=O)(=O)N2CCN(C(=O)c3ccc4ccccc4n3)CC2)cc1 | x | -8 | -2 | 22 | 100 | x
FC(F)(F)c1ccc(Cl)c(-n2c(-c3cc(C4CC4)[nH]n3)n[nH]c2=S)c1 | 2 | -20 | 78* | 12 | x | -9
COc1ccc(C(=O)NC2CCCCCC2)cc1OC1CCN(C(C)=O)CC1 | 7 | 3 | 93* | 15 | 103 | -6
Cc1noc(NS(=O)(=O)c2ccc(NC(=O)CC(C)C)cc2)c1C | 4 | -8 | 9 | -4 | 104 | 38*
Cc1ccc(NC(=O)CN(C)S(=O)(=O)c2cccc3cccnc23)cc1 | -14 | -7 | 95* | 7 | 106 | -17
O=[N+]([O-])c1ccc(Nc2cccc3c2[nH]c2c(-c4ccccc4)nccc23)c([N+](=O)[O-])c1 | x | 5 | x | x | 79 | x
CCN1CCN(C(=O)C(C)Oc2ccc(S(=O)(=O)N3CCCC3)cc2C(N)=O)CC1 (stereo unspecified) | x | -9 | -4 | 11 | 109 | x

Bioassay records from PubChem BioAssay.
